17 compounds from ChEMBL document CHEMBL1146590, “Cytotoxic sesquiterpene lactones from the root of Saussurea lappa” (2003) can be followed below.

One experiment relates to Enterococcus. Description: Antibacterial activity against vancomycin-resistant Enterococcus CKU-17. Format: functional.
For experiment [1], the system named is Staphylococcus aureus. Kind of experiment: Antibacterial activity against Staphylococcus aureus. Format: functional.
Experiment [2] relates to Staphylococcus aureus. Kind of experiment: Antibacterial activity against methicillin-resistant Staphylococcus aureus. It is filed as functional.
The subject of another experiment is Enterococcus faecalis. Description: Antibacterial activity against Enterococcus faecalis. Format: functional.
The test system of another experiment is HeLa. Kind of experiment: Cytotoxicity against human HeLa cells after 48 hrs by MTT assay. The conditions noted are these: read-out: CD50 (the source's name). It is filed as functional.
Experiment [3] deals with OVCAR-3. Kind of experiment: Cytotoxicity against human OVCAR-3 cells after 48 hrs by MTT assay. It is filed as functional. The conditions noted are these: for CC50: OVCAR-3, 48 h, read-out: CD50 (the source's name). Summed up: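 OVCAR-3 cells were exposed to a range of concentrations for 48 h, and viability was read by MTT colorimetric assay. CD50 was determined by the MTT method. Data are reported as mean ± SD (n = 4).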
On the technique in general: Tetrazolium dyes change colour on reduction, which living cells bring about.

For the next experiment, the system named is HepG2. Kind of experiment: Cytotoxicity against human HepG2 cells after 48 hrs by MTT assay. As to conditions: for CC50: HepG2, 48 h, read-out: CD50 (the source's name). It is filed as functional.
The subject of the next experiment is Escherichia coli. Kind of experiment: Antibacterial activity against Escherichia coli. Format: functional.
For the next experiment, the system named is OVCAR-3 (Homo sapiens). Kind of experiment: Cytotoxicity against human OVCAR-3 cells after 48 hrs by MTT assay.
Experiment [4] relates to OVCAR-3. Kind of experiment: Cytotoxicity against human OVCAR-3 cells assessed as half cell death at 4 times CD50 up to 2 hrs by MTT assay. It is filed as functional, cell-based. In a few lines: (§1)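 OVCAR-3 cells were seeded at 5 × 10^3 per well and grown 24 h. […] Compound was washed out, fresh medium was added, and cells were incubated a further 48 h at 37 °C. Viable cells were read by MTT at OD 570 nm as % of control, mean ± SD (n = 4).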

Experiment [5] relates to OVCAR-3. Description: Cytotoxicity against human OVCAR-3 cells assessed as half cell death at 2 times CD50 after 6 hrs by MTT assay. Format: functional, cell-based. Summed up: as §1
The subject of experiment [6] is OVCAR-3. Kind of experiment: Cytotoxicity against human OVCAR-3 cells assessed as half cell death at CD50 after 24 hrs by MTT assay. It is filed as functional, cell-based. Summed up:
as §1

≈ marks a conversion by molar mass, not a printed value. Calls of active or inactive are those of the source. The calls are words filed in the database; no cut-off is given here.

Regarding `CN[C@H](CC(C)C)C(=O)N[C@H]1C(=O)N[C@@H](CC(N)=O)C(=O)N[C@H]2C(=O)N[C@H]3C(=O)N[C@H](C(=O)N[C@H](C(=O)O)c4cc(O)cc(O)c4-c4cc3ccc4O)[C@H](O)c3ccc(c(Cl)c3)Oc3cc2cc(c3O[C@@H]2O[C@H](CO)[C@@H](O)[C@H](O)[C@H]2O[C@H]2C[C@](C)(N)[C@H](O)[C@H](C)O2)Oc2ccc(cc2Cl)[C@H]1O` [VANCOMYCIN], the minimum inhibitory concentration (MIC) (usually the least concentration at which growth counts as inhibited) was greater than 100 µg/mL in the experiment on Enterococcus, 1.56 µg/mL (≈ 1.08 µM) in the experiment with Staphylococcus aureus [1], 1.56 µg/mL (≈ 1.08 µM) in the experiment with Staphylococcus aureus [2] and 3.13 µg/mL (≈ 2.16 µM) with Enterococcus faecalis.

Regarding `C=C1C(=O)O[C@@H]2/C=C(\C)CC/C=C(\C)CC[C@@H]12` [COSTUNOLIDE], the values for the CC50 in the experiment on HeLa, in the experiment with OVCAR-3 [3] and in the experiment on HepG2 were 2 µg/mL (≈ 8.61 µM), 2 µg/mL (≈ 8.61 µM) and 1.6 µg/mL (≈ 6.89 µM), respectively. For the same compound, the Activity result in the experiment with OVCAR-3 [3], in the experiment with HepG2 and in the experiment on OVCAR-3 (Homo sapiens) was “Dose-dependent effect” throughout. In addition, the MIC against Enterococcus was 400 µg/mL (≈ 1720 µM); against Staphylococcus aureus [1], 100 µg/mL (≈ 430 µM); in the experiment on Staphylococcus aureus [2], 200 µg/mL (≈ 861 µM); in the experiment with Enterococcus faecalis it was 400 µg/mL (≈ 1720 µM); against Escherichia coli it was greater than 800 µg/mL.

With `C=C1C(=O)O[C@@H]2[C@H]3C(C)=CC[C@@H](O)[C@]3(C)CC[C@@H]12` [SANTAMARIN], the CC50 with HeLa came to 10 µg/mL (≈ 40.3 µM); in the experiment with OVCAR-3 [3], 10 µg/mL (≈ 40.3 µM); in the experiment on HepG2, 7.5 µg/mL (≈ 30.2 µM). The MIC in the experiment on Enterococcus is greater than 800 µg/mL; against Staphylococcus aureus [1], 800 µg/mL (≈ 3220 µM); in the experiment on Staphylococcus aureus [2], 800 µg/mL (≈ 3220 µM); against Enterococcus faecalis it was greater than 800 µg/mL; against Escherichia coli, greater than 800 µg/mL.

For the compound `C=C1CC[C@@H](O)[C@]2(C)CC[C@H]3C(=C)C(=O)O[C@@H]3[C@@H]12` [REYNOSIN], the CC50 in the experiment on HeLa stood at 7.5 µg/mL (≈ 30.2 µM); with OVCAR-3 [3], 7.5 µg/mL (≈ 30.2 µM); with HepG2, 11 µg/mL (≈ 44.3 µM). Besides, the MIC is greater than 800 µg/mL in the experiment on Enterococcus; 800 µg/mL (≈ 3220 µM) against Staphylococcus aureus [1]; greater than 800 µg/mL against Staphylococcus aureus [2]; greater than 800 µg/mL in the experiment on Enterococcus faecalis; greater than 800 µg/mL in the experiment with Escherichia coli.

`C=C1[C@@H]2[C@H]3OC(=O)[C@@H](C)[C@@H]3CCC(=C)[C@@H]2C[C@H]1O`: the CC50 in the experiment on HeLa is 65 µg/mL (≈ 262 µM); in the experiment on OVCAR-3 [3], 65 µg/mL (≈ 262 µM); in the experiment with HepG2 it was 75 µg/mL (≈ 302 µM).

For the compound `C[C@@H]1C(=O)O[C@H]2[C@H]1CC[C@@]1(C)[C@H](O)CC[C@@](C)(O)[C@H]21` [COLARTIN], the CC50 in the experiment on HeLa is 100 µg/mL (≈ 373 µM); with OVCAR-3 [3] it was 100 µg/mL (≈ 373 µM); in the experiment with HepG2 it was greater than 100 µg/mL. The MIC against Enterococcus, against Staphylococcus aureus [1], in the experiment with Enterococcus faecalis and with Escherichia coli was greater than 800 µg/mL throughout.

On to `C=C1[C@@H]2[C@H]3OC(=O)C(=C)[C@@H]3CCC(=C)[C@@H]2C[C@H]1O` [ISOZALUZANIN C], for which the CC50 in the experiment with HeLa came out at 13.5 µg/mL (≈ 54.8 µM); with OVCAR-3 [3], 7.5 µg/mL (≈ 30.4 µM); in the experiment with HepG2, 15 µg/mL (≈ 60.9 µM).

Consider `C=C1CC[C@H]2C(=C)CC[C@@H]3[C@H](OC(=O)[C@@]3(O)CC(C)=O)[C@@H]12` [LAPPALONE], for which the CC50 in the experiment with HeLa, in the experiment with OVCAR-3 [3] and in the experiment with HepG2 was greater than 100 µg/mL in each case.

As to `C=C1CC[C@@H](O)[C@]2(C)CC[C@@H](C(=C)C(=O)OCC)[C@H](O)[C@@H]12`, the CC50 in the experiment with HeLa amounted to 75 µg/mL (≈ 255 µM); in the experiment on OVCAR-3 [3], 75 µg/mL (≈ 255 µM); in the experiment on HepG2, 50 µg/mL (≈ 170 µM).

In the case of `C=C1C(=O)O[C@@H]2[C@@H]3[C@](C)(CCC[C@@]3(C)O)CC[C@@H]12` [ARBUSCULIN A], the CC50 in the experiment on HeLa was 7.5 µg/mL (≈ 30 µM); with OVCAR-3 [3] it was 7.5 µg/mL (≈ 30 µM); in the experiment with HepG2, 10 µg/mL (≈ 39.9 µM).

In the case of `C=C(CO)[C@@H]1CC[C@@]2(C)CCC[C@@](C)(O)[C@@H]2C1` [ILICIC ALCOHOL], the CC50 in the experiment on HeLa, in the experiment with OVCAR-3 [3] and in the experiment with HepG2 was greater than 100 µg/mL throughout.

Consider `C=C1CC[C@H]2C(=C)CC[C@H]3C(=C)C(=O)O[C@@H]3[C@@H]12` [DEHYDROCOSTUSLACTONE], for which the figures for the CC50 in the experiment on HeLa, in the experiment with OVCAR-3 [3] and in the experiment with HepG2 were 3.5 µg/mL (≈ 15.2 µM), 2.5 µg/mL (≈ 10.9 µM) and 3.5 µg/mL (≈ 15.2 µM), respectively. Further, the Activity entry in the experiment with OVCAR-3 [3], in the experiment with HepG2 and with OVCAR-3 (Homo sapiens) was “Dose-dependent effect” in each case. Also, the MIC against Enterococcus is greater than 800 µg/mL; with Staphylococcus aureus [1], 400 µg/mL (≈ 1740 µM); in the experiment on Staphylococcus aureus [2] it was 800 µg/mL (≈ 3470 µM); in the experiment on Enterococcus faecalis, greater than 800 µg/mL; against Escherichia coli it was greater than 800 µg/mL.

On to GENTAMICIN, for which the results for the MIC with Staphylococcus aureus [1], in the experiment with Staphylococcus aureus [2] and against Escherichia coli were 0.78 µg/mL, greater than 100 µg/mL and 3.13 µg/mL, respectively.

Regarding `C=C1CC[C@@H](O)[C@]2(C)CC[C@@H]3[C@H](OC(=O)[C@H]3C)[C@@H]12`, the CC50 with HeLa was greater than 100 µg/mL; with OVCAR-3 [3] it was 95 µg/mL (≈ 379 µM); in the experiment on HepG2, greater than 100 µg/mL.

On to `C=C1CC[C@H]2C(=C)CC[C@@H]3[C@H](OC(=O)[C@@]3(O)C[C@]3(C)CCC(=O)[C@]4(C)CC[C@H]5C(=C)C(=O)O[C@@H]5[C@@H]34)[C@@H]12` [LAPPADILACTONE], for which the CC50 stood at 1.8 µg/mL (≈ 3.64 µM) in the experiment with HeLa, 2.5 µg/mL (≈ 5.05 µM) with OVCAR-3 [3] and 2.4 µg/mL (≈ 4.85 µM) with HepG2. In addition, the Activity entry in the experiment on OVCAR-3 [3], in the experiment with HepG2 and in the experiment with OVCAR-3 (Homo sapiens) was “Dose-dependent effect” each time. The outcome with OVCAR-3 [4], in the experiment with OVCAR-3 [5] and in the experiment with OVCAR-3 [6] was Active.

Consider `O=C(N[C@H](CO)[C@H](O)c1ccc([N+](=O)[O-])cc1)C(Cl)Cl` [CHLORAMPHENICOL], for which the MIC against Enterococcus and in the experiment on Enterococcus faecalis was 6.25 µg/mL (≈ 19.3 µM) each time.

On to `C=C1[C@@H]2[C@H]3OC(=O)C(=C)[C@@H]3CCC(=C)[C@@H]2C[C@@H]1O` [ZALUZANIN C], for which the CC50 in the experiment with HeLa stood at 22 µg/mL (≈ 89.3 µM); in the experiment with OVCAR-3 [3], 15 µg/mL (≈ 60.9 µM); in the experiment on HepG2, 34 µg/mL (≈ 138 µM).
